High-throughput results (PubChem BioAssay)
PKD1 kinase inh: PKD1 (human) kinase inhibition; PKD1 kinase fluorescence polarization assay; inhibition, % (no concentration beside the values); hit rate 0.056% among 200,000; AID 797; in the data active = inhibition above about 50%
p97 inhibitor: human p97 ATPase inhibition. hit rate 0.42% among 220,000. AID 1481. inhibition, % at 8 µM. recombinant p97 ATPase, Kinase-Glo ATP luminescence, 3 h. P55072; in the data active = inhibition above about 15%;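 note: 0% = DMSO vehicle and 100% = wells lacking enzyme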
ROMK primary: modulators of human ROMK potassium channel | Tet-inducible ROMK, thallium flux fluorescence; actives lie on both sides | P48048 | B-score at 10 µM | AID 1918 | hit rate 2% among 130,000;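 active = signal ratio slope over the read window, or its plate-corrected B-score, at least 3 SD from the plate mean, either direction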;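 note: B-score of the F/F0 ratio slope over 7 to 12 s after thallium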
KCC2 mod: KCC2 (human) Cl- transport modulation | Q9H2X9 | KCC2 cells, thallium flux FluoZin-2 fluorescence | B-score of Tl+ flux slope (higher = more flux/activation; lower = inhibition) at 10 µM | hit rate 2.2% among 190,000 | AID 1456;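 active = thallium flux slope and its plate-corrected score both differing from the plate sample mean at a set confidence after two filtering rounds, in either direction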;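 note: slope of fluorescence scaled to starting intensity during 10 to 20 s after thallium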
DTT redox prof: compounds producing H2O2 with reducing agent – biochemical, NIH compound library profiling, artefact control for MLSCN library redox annotation, primary screen; DTT-dependent redox cycling H2O2, phenol red/HRP absorbance; 100% = 100 µM peroxide control, 0% = buffer; activation, % at 10 µM; hit rate 0.03% among 200,000;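 active = activation of at least 50% relative to the plate's high and low controls in the primary single-dose screen; inactive = activation below 50%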;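 note: compound incubated with DTT at 0.8 mM final as the reducing agent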
MDM2 E3 inh: blocks human Mdm2 ubiquitin ligase activity; Q00987; cell-based MDM2 ubiquitination luciferase reporter, 2 h; 0 = plate control, 100 = twice control, blank-subtracted; signal enhancement, % at 5 µM; hit rate 0.11% among 210,000; AID 1230;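 active = signal enhancement of 30% or more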;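 note: luminescence tracks abundance of the self-degrading MDM2-luciferase fusion protein; higher signal means inhibition of MDM2 E3 ligase activity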
Target sequence (Q00987 whole entry, looked up, the tested form may be a part): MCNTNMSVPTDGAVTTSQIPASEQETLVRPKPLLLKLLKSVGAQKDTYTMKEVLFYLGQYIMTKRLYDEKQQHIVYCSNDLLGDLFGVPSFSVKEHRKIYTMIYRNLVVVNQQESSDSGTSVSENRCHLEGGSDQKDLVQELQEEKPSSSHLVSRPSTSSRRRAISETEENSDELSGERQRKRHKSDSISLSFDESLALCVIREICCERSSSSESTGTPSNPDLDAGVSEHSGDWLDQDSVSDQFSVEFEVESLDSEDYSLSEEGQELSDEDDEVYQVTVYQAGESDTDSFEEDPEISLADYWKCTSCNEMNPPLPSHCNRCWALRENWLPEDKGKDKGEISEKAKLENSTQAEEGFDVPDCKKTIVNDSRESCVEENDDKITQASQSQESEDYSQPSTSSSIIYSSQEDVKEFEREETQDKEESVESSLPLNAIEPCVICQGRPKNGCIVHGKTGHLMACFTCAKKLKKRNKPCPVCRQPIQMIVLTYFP
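Assay system: mammalian cells stably expressing self-ubiquitinating, self-degrading MDM2 E3–luciferase fusion. Quantity: 2000 cells in each well. Medium: DMEM culture medium. Compound dosing: single-point 5 µM. Timing: cell settling 4 h, compound treatment 2 h, both 37 °C. Technique: luciferase luminescence. Read-out basis: percent signal gain over controls, blank-subtracted. Benchmarks: plate controls and plate blanks.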
* marks the source's active call; other numbers are inactive results; / = no result shown. Sampled rows, rich in hits. Any-hit rate of the full collection: about 3.4%.

SMILES	PKD1 kinase inh	p97 inhibitor	ROMK primary	KCC2 mod	DTT redox prof	MDM2 E3 inh
COc1cc2c(cc1OC)CN(C(=O)c1sccc1C)CC2	/	7	/	0.0082	/	-7
Cc1ccc(C2CC2c2n[nH]c(=S)n2-c2ccc(C)cc2)cc1 (centres undefined)	-1	-5	0.06	21*	1	-5
S=c1[nH]nc(C2CCCCC2)n1/N=C/C(Cl)=C\c1ccccc1	-3	5	1.7	3.4	0	-3
Cc1cccc(NC(=S)NNC(=O)c2csc(C(C)C)c2)c1	-2	0	-1.3	16*	1	4
CCOC(=O)c1c(NC(=S)Nc2ccccc2)sc2c1CCN(CC)C2	-13	0	-0.39	1.6	1	51*
COc1ccc2nc(/N=C/c3c(C)[nH]n(-c4ccc(C)cc4)c3=O)sc2c1	0	-25	/	54*	0	-11
Cc1ccccc1C(=O)NNC(=S)NC(=O)c1ccc(Cl)cc1Cl	-10	4	4.9*	28*	0	-5
O=c1c(O)c(-c2ccc(O)cc2O)oc2cc(O)cc(O)c12	-3	49*	/	2.7	0	/
Cc1ccc(C)n1-n1c(C)nc2scc(-c3cccs3)c2c1=O	-8	15*	/	0.55	-2	6
CSc1nc2c(c(=O)[nH]1)C(c1cccs1)C1=C(CCCC1=O)N2 (centres undefined)	-2	5	0.37	/	0	-2
O=C(Nc1cccc(Cl)c1)c1cc(N=Nc2ccc([N+](=O)[O-])cc2Cl)ccc1O	/	-20	/	11*	/	-14
NC(=O)[C@H](Cc1cc2ccccc2s1)NC(=O)[C@@H]1CC2(CC(c3cccc(NC(=O)[C@@H]4CCC(=O)N4)c3)=NO2)CN1C(=O)c1ccccc1 (some centres undefined)	8	3	0.53	0.48	-10	-4
CCOc1ccc(CCNC(=O)COC(=O)c2ccco2)cc1OCC	2	0	-0.66	-0.093	-2	-7
CC(C)c1ccc(NC(=O)C2CCCN(S(=O)(=O)c3cnc[nH]3)C2)cc1 (centres undefined)	4	-2	/	-0.53	-2	-16
COc1ccccc1-n1c(O)c(C=NCc2ccccn2)c2ccccc2c1=O	/	15*	/	-0.56	/	9
Clc1ccc(-c2ccn[nH]2)cc1	5	0	0.21	1.4	0	-11
COc1ccc2c(C)cc(SCc3c(C)noc3C)nc2c1	5	-2	0.0087	-1.2	0	-10
COc1cc(C)nc(OCCNC(=O)COc2ccc(Cl)cc2Cl)n1	-6	-2	/	/	2	1
O=C(O)c1cccc(N2C(=O)/C(=C/c3ccc(SCc4ccc(Cl)cc4)o3)SC2=S)c1	-4	6	-4.2*	-0.053	0	-21
COc1cc(/C=C2/C(=O)NN(c3cccc(C)c3)C2=O)cc([N+](=O)[O-])c1O	1	9	0.51	-0.52	0	-10
CCC(C)(c1ccc(C=O)s1)c1ccc(C=O)s1	-3	0	0.082	-0.98	0	-5
Fc1ccc(NC(=S)NN=C2CCCCCC2)cc1	-3	1	/	22*	-3	-18
CS(=O)(=O)c1cccc(NC(=O)C2CC2)c1	-3	1	/	-1.1	0	-5
CN1c2ccccc2C(C)(C)C12C=Cc1cc(O)ccc1O2 (centres undefined)	-3	1	/	/	0	-21
Cc1ccc(Nc2c(-c3ccc(N4CCOCC4)cc3)nc3ncccn23)c(C)c1	0	9	0.022	0.03	1	/
SMILES	PKD1 kinase inh	p97 inhibitor	ROMK primary	KCC2 mod	DTT redox prof	MDM2 E3 inh
CC1CCN(S(=O)(=O)c2cccc(C(N)=O)c2)CC1	-8	7	-0.062	0.09	1	-30
CCN(CC)C(=S)NC(=O)c1ccc(OC)c(Br)c1	1	-4	4.6*	96*	0	-2
CCOC(=O)c1ccc2ncc(C(=O)OCC)c(NCc3ccco3)c2c1	16	6	3.3*	-0.022	2	-6
CCCCNC(=S)NC(=O)c1ccc([N+](=O)[O-])cc1	-6	-2	-0.33	21*	-4	-24
CC1(C)Cc2c(sc3c2C2=NCCN2C=N3)CO1	0	-1	0.65	7*	0	/
COC(=O)c1sc2nc(C)cc(-c3ccccc3)c2c1N	7	0	/	-0.057	0	-10
CCCc1ccc(OCCNC(C)=O)cc1	8	3	-0.41	-0.19	2	-20
CC1=NN(c2ccccc2)C(=O)C1C(=O)c1ccc(Cl)cc1 (centres undefined)	-2	5	/	7.8*	-7	-7
